From ChEMBL document CHEMBL2021854, “2-Aminopyrimidine based 4-aminoquinoline anti-plasmodial agents. Synthesis, biological activity, structure-activity relationship and mode of action studies” (Eur J Med Chem, 2012)
pEC50, pIC50: −log10 of the molar value.

Experiments:
[1] = system: Heme; assay: Binding affinity to monomeric heme in HEPES buffer at pH 7.5 by spectrophotometric analysis
How it was run: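 Monomeric hemin (2.4 μM, 40% DMSO in water) was titrated with compound (0–70 μM) added from DMSO stocks, with absorbance read at 402 nm after each addition. Buffer was HEPES (pH 7.4) for the neutral condition and MES ([…]) for the pH 5.6 condition. Stoichiometry was by Job's method and log K by HypSpec fitting.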

[2] = system: mu-oxodimeric heme; assay: Binding affinity to mu-oxo heme in HEPES buffer at pH 5.8 by UV-visible spectrophotometry analysis
[3] = system: Heme; assay: Binding affinity to monomeric heme in HEPES buffer at pH 5.6 by spectrophotometric analysis
[4] = Cytotoxicity against MDCK cells assessed as minimum compound concentration required to causes microscopically detectable alteration of normal cell morphology; assay type: cell-based, Canis lupus familiaris; conditions: dog
How it was run: (§1)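 Confluent, non-proliferating cell cultures were exposed to the compounds. The endpoint was the minimum concentration producing a microscopically detectable alteration of normal cell morphology.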

[5] = system: Nucleic Acid; assay: Binding affinity to calf thymus DNA assessed as change in melting temperature; assay type: nucleic-acid assay; conditions: Bos taurus
How it was run: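 CT DNA (151 μM NP) was heated with or without compound at a 5:1 DNA:drug ratio in 40% DMSO/TE buffer pH 7.4 with 0.5 mM NaCl. Absorbance at 260 nm was followed with a 0.5 °C/min ramp to obtain Tm.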

[6] = system: Human alphaherpesvirus 1; assay: Antiviral activity against HSV1 KOS infected in HEL cells assessed as inhibition of virus-induced cytopathogenicity after 4 days; assay type: functional, organism-based; conditions: Human alphaherpesvirus 1, KOS, 96 h
How it was run: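 Confluent HEL or HeLa monolayers infected with 100 CCID50 of virus in the presence of varying compound concentrations.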

[7] = system: Influenza A virus; assay: Antiviral activity against Influenza A virus H1N1 infected in MDCK cells assessed as inhibition of virus-induced cytopathogenicity after 4 days by colorimetric formazan-based MTS assay; assay type: functional, organism-based; conditions: 96 h
[8] = system: Influenza A virus; assay: Antiviral activity against Influenza A virus H1N1 infected in MDCK cells assessed as reduction visual scoring of virus-induced cytopathogenicity after 4 days; assay type: functional, organism-based; conditions: 96 h
How it was run: (§2)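 MDCK monolayers infected with 100 CCID50 of influenza A (H1N1 or H3N2) or influenza B, with varying compound concentrations. Cytopathicity read when untreated infected controls reached complete CPE.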

[9] = system: Human betaherpesvirus 5; assay: Antiviral activity against Human cytomegalovirus Davis infected in HEL cells assessed as inhibition of virus plaque formation after 4 days; assay type: functional, organism-based; conditions: Human betaherpesvirus 5, Davis, 96 h
[10] = system: Coxsackievirus B4; assay: Antiviral activity against Coxsackie virus B4 infected in human HeLa cells assessed as inhibition of virus-induced cytopathogenicity after 4 days; assay type: functional, organism-based; conditions: Enterovirus B, 96 h
How it was run: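 Confluent HEL, Vero or HeLa monolayers were inoculated with 100 CCID50 of virus in the presence of varying concentrations of compound. Cytopathicity was scored when it reached completion in untreated, virus-infected control cultures.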

[11] = system: Influenza B virus; assay: Antiviral activity against Influenza B virus infected in MDCK cells assessed as reduction visual scoring of virus-induced cytopathogenicity after 4 days; assay type: functional, organism-based; conditions: 96 h; how it was run: as §2
[12] = system: Feline infectious peritonitis virus; assay: Antiviral activity against FIPV infected in cat CRFK cells assessed as inhibition of virus-induced cytopathic effect after 4 days by colorimetric formazan-based MTS assay; assay type: functional, cell-based; conditions: Alphacoronavirus 1, CRFK, 96 h
[13] = system: Plasmodium falciparum; assay: Resistant factor, ratio of IC50 for chloroquine-resistant Plasmodium falciparum K1 to IC50 for chloroquine-sensitive Plasmodium falciparum 3D7; assay type: functional
How it was run: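 Resistance factor computed as IC50 against K1 divided by IC50 against 3D7, both from the [3H]hypoxanthine incorporation assay.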

[14] = Cytotoxicity against human HeLa cells assessed as minimum compound concentration required to causes microscopically detectable alteration of normal cell morphology; assay type: cell-based; how it was run: as §1
[15] = Inhibition of beta-hematin formation assessed as Ferriprotoporphyrin IX biomineralisation after 24 hrs; assay type: functional
How it was run: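 Hemin (0.5 mg/ml in DMSO) was mixed with 0.5 M sodium acetate pH 4.4 and compound, then incubated for 24 h at 37 °C. The pellet was washed with DMSO to remove unreacted hemin and dissolved in 0.1 N NaOH, with A405 read. Percent inhibition was taken versus solvent control, and IC50 by curve fitting.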

[16] = system: Nucleic Acid; assay: Binding affinity to Escherichia coli pUC18 DNA by spectrofluorometric analysis; assay type: nucleic-acid assay
How it was run: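 Steady-state fluorescence titration at ambient temperature: compound held at 30 μM while DNA was varied (0.3–70 μM), working solutions diluted in methanol. Excitation 320 nm, emission 380 nm, slit 5 nm. Log K was calculated from quenching of the 380 nm emission.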

[17] = system: Plasmodium falciparum; assay: Ratio of chloroquine IC50 to compound IC50 for chloroquine-sensitive Plasmodium falciparum K1; assay type: functional
[18] = system: Plasmodium falciparum; assay: Ratio of chloroquine IC50 to compound IC50 for chloroquine-sensitive Plasmodium falciparum 3D7; assay type: functional

Compound	log Ks [1]	log Ks [2]	log Ks [3]	MCC [4] [nM]	ΔTm [5] [°C]	pEC50 [6]	pEC50 [7]	pEC50 [8]	pEC50 [9]	pEC50 [10]	pEC50 [11]	pEC50 [12]	Ratio IC50 [13]	MCC [14] [µM]	pIC50 [15]	inhibition [15]	log Ks [16]	Ratio IC50 [17]	Ratio IC50 [18]
CCOC(=O)c1c(C)nc(NCCCCNc2ccnc3cc(Cl)ccc23)nc1-c1ccccc1	6.02	6.09	5.28	800	3	< 4.00	< 6.80	< 6.80	5.84	< 4.00	< 6.80	< 5.40	0.129	> 100					
Cc1nc(NCCCCNc2ccnc3cc(Cl)ccc23)nc(-c2ccccc2[N+](=O)[O-])c1C(=O)OC(C)C	5.08	6.31	4.97	4000	2.5	< 5.40	< 6.10	< 6.10	< 5.40	< 4.70	< 6.10	< 4.70	0.2	100	5.70	Dose-dependent effect	5.27	56	56
